Assays:
[1] = biological target: T1, Muscarinic acetylcholine receptor M5 (Homo sapiens, UniProt P08912); experiment: Negative allosteric modulation of human muscarinic acetylcholine receptor M5 expressed in CHO cells assessed as inhibition of acetylcholine-induced calcium mobilization incubated for 150 secs prior to acetylcholine induction by Fluo-4 AM staining-based fluorescence assay; type: functional, cell-based
T1 sequence (P08912 whole entry): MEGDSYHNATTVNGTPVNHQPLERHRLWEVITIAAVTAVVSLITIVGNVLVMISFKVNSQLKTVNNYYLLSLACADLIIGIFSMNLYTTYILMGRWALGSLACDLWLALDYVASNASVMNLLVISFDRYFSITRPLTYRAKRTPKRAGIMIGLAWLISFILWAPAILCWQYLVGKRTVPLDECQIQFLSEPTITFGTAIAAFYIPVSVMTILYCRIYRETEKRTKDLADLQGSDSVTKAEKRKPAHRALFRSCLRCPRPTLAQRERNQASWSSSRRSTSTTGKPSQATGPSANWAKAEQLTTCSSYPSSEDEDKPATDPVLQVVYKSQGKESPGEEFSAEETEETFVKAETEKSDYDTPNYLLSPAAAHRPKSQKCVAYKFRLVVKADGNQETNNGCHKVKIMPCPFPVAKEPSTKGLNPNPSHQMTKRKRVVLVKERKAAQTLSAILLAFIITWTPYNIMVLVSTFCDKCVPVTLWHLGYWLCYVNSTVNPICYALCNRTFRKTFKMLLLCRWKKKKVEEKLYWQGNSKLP

[2] = Fraction unbound in Sprague-Dawley rat brain at 5 uM after 4 hrs by equilibrium dialysis method; type: ADME, tissue-based
In short: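 Nonspecific binding measured in rat brain homogenate to give unbound fraction in brain (fu,br).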

Cytochrome P450 2C9 = Cytochrome P450 2C9 (Homo sapiens, UniProt P11712); experiment: Inhibition of CYP2C9 in human liver microsomes using diclofenac as substrate preincubated for 15 mins followed by NADPH addition measured after 8 mins by LC/MS/MS analysis; type: ADME
Cytochrome P450 2D6 = Cytochrome P450 2D6 (Homo sapiens, UniProt P10635); experiment: Inhibition of CYP2D6 in human liver microsomes using dextromethorphan as substrate preincubated for 15 mins followed by NADPH addition measured after 8 mins by LC/MS/MS analysis; type: ADME
[3] = Plasma clearance in Sprague-Dawley rat at 1 mg/kg, iv; type: ADME, organism-based; parameters: dose 1 mg/kg, route intravenous
[4] = Elimination half life in Sprague-Dawley rat at 1 mg/kg, iv; type: ADME, organism-based; parameters: dose 1 mg/kg, route intravenous; conditions: in vivo, read-out: beta t1/2 (converted)
Cynomolgus monkey = experiment: Elimination half life in cynomolgus monkey at 1 mg/kg, iv; type: ADME, organism-based, Macaca fascicularis; parameters: dose 1 mg/kg, route intravenous; conditions: in vivo
[5] = Ratio of unbound brain to plasma partition coefficient in Sprague-Dawley rat at 10 mg/kg, po measured at 1 hr; type: ADME, organism-based; parameters: dose 10 mg/kg, route oral
In short: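 Oral CNS distribution study in male Sprague-Dawley rats (n=2), 10 mg/kg; brain and plasma sampled one hour post-dose. Total (Kp) and unbound (Kp,uu) brain-plasma partition coefficients calculated, with unbound fractions from plasma and brain homogenate binding.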

[6] = biological target: Cannabinoid receptor 1 (Homo sapiens) (UniProt P21554); experiment: Binding affinity to human CB1 receptor at 10 uM by radioligand binding assay relative to control
Cannabinoid receptor 1 (Homo sapiens), sequence (P21554 whole entry): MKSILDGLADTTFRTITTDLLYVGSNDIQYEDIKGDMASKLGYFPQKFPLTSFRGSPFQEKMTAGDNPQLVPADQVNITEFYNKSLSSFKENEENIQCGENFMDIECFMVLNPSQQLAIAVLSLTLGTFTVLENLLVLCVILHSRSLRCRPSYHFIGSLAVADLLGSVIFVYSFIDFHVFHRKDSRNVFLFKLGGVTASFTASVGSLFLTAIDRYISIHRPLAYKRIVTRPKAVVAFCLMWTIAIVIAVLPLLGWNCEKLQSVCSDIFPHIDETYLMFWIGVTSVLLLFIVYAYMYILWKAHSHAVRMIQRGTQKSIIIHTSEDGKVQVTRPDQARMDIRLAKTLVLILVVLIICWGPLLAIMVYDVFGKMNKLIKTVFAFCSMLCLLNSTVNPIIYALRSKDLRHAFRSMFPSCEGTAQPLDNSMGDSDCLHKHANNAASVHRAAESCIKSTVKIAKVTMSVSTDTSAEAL

Cytochrome P450 2C9, sequence (P11712 whole entry): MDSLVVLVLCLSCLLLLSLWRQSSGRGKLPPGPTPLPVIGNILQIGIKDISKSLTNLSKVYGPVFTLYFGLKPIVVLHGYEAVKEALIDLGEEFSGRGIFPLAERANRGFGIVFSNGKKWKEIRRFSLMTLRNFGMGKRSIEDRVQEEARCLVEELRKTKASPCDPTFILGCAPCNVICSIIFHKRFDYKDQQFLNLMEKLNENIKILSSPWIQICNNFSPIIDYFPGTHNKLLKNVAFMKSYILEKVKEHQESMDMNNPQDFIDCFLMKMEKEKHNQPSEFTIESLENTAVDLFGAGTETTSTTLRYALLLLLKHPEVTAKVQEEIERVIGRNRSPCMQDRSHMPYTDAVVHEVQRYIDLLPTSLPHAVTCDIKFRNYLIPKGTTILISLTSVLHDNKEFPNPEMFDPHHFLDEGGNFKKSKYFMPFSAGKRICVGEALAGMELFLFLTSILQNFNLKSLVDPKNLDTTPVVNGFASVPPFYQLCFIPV
Cytochrome P450 2D6, sequence (P10635 whole entry): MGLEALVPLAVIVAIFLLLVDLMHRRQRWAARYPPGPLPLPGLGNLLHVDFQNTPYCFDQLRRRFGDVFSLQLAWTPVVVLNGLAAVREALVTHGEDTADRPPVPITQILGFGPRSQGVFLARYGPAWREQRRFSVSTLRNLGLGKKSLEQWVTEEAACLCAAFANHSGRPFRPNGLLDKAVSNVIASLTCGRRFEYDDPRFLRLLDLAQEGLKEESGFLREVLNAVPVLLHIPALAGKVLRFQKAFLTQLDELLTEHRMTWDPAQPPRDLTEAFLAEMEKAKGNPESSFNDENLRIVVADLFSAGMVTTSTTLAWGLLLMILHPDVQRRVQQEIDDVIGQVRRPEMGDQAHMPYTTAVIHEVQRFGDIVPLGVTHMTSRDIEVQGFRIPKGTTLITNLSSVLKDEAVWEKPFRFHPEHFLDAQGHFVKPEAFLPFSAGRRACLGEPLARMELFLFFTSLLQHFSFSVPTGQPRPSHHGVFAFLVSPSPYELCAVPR

| SMILES | IC50 [1] [µM] | Fu [2] | IC50 (Cytochrome P450 2C9) [µM] | IC50 (Cytochrome P450 2D6) [µM] | clearance [3] [mL/min/kg] | half-life [4] [h] | beta t1/2 (Cynomolgus monkey) [h] | K(p,uu,brain) [5] | inhibition [6] [%] |
| --- | --- | --- | --- | --- | --- | --- | --- | --- | --- |
| O=C(c1ccc(F)c(F)c1)N1CCN2C(=O)c3ccccc3C12c1ccccc1 (centres undefined) | 1.05 |  |  |  |  |  |  |  |  |
| O=C(c1ccc(F)c(F)c1)N1CCN2C(=O)c3ccccc3[C@@]12c1ccc(Cl)cc1 |  | 0.003 | 7.4 | 26 | 2.5 | 80 | 10 | 0.2 | 66 |
